Columns and labels:
Assay type in all cases: functional
SW-620 = assay: Cytotoxicity against human SW620 cells; settings: for CC50: read-out: pLC50 (the source's name) (converted); for TGI: read-out: pTGI (converted)
Procedure, shortened: (§1)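 Cell line run as part of the 60-cell-line screening panel; growth inhibition was reported as a GI50 for each line.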

SK-MEL-28 = assay: Cytotoxicity against human SK-MEL-28 cells; settings: for CC50: read-out: pLC50 (the source's name) (converted); for TGI: read-out: pTGI (converted)
Procedure, shortened: (§2)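 Tested in a 60-cell-line human tumor panel screen; the read-out is growth inhibition, reported as GI50 for each cell line.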

CAKI-1 = assay: Cytotoxicity against human Caki1 cells; settings: for TGI: read-out: pTGI (converted); procedure, shortened: as §2
IGROV-1 = assay: Cytotoxicity against human IGROV1 cells; settings: for CC50: read-out: pLC50 (the source's name) (converted); for TGI: read-out: pTGI (converted); procedure, shortened: as §2
Malme-3M = assay: Cytotoxicity against human MALME-3M cells; settings: for CC50: read-out: pLC50 (the source's name) (converted); for TGI: read-out: pTGI (converted); procedure, shortened: as §2
COLO 205 = assay: Cytotoxicity against human COLO205 cells; settings: for CC50: read-out: pLC50 (the source's name) (converted); for TGI: read-out: pTGI (converted); procedure, shortened: as §2
[1] = Cytotoxicity against human Hs578T cells; settings: Hs-578T; for TGI: read-out: pTGI (converted); procedure, shortened: as §2
HCT-116 = assay: Cytotoxicity against human HCT116 cells; settings: for CC50: read-out: pLC50 (the source's name) (converted); for TGI: read-out: pTGI (converted); procedure, shortened: as §2
LOX IMVI = assay: Cytotoxicity against human LOXIMVI cells; settings: for CC50: read-out: pLC50 (the source's name) (converted); for TGI: read-out: pTGI (converted); procedure, shortened: as §2
NCI-H522 = assay: Cytotoxicity against human NCI-H522 cells; settings: for CC50: read-out: pLC50 (the source's name) (converted); for TGI: read-out: pTGI (converted); procedure, shortened: as §2
[2] = Cytotoxicity against human HCT15 cells; settings: for GI50: HCT-15; for CC50: HCT-15, read-out: pLC50 (the source's name) (converted); for TGI: HCT-15, read-out: pTGI (converted); procedure, shortened: as §2
A549 = assay: Cytotoxicity against human A549 cells; settings: for CC50: read-out: pLC50 (the source's name) (converted); for TGI: read-out: pTGI (converted); procedure, shortened: as §2
HOP-62 = assay: Cytotoxicity against human HOP62 cells; settings: for CC50: read-out: pLC50 (the source's name) (converted); for TGI: read-out: pTGI (converted); procedure, shortened: as §2
RPMI-8226 = assay: Cytotoxicity against human RPMI8226 cells; settings: for CC50: read-out: pLC50 (the source's name) (converted); for TGI: read-out: pTGI (converted); procedure, shortened: as §2
TK-10 = assay: Cytotoxicity against human TK10 cells; settings: for TGI: read-out: pTGI (converted); procedure, shortened: as §1
[3] = Cytotoxicity against human OVCAR4 cells; settings: for GI50: OVCAR-4; for CC50: OVCAR-4, read-out: pLC50 (the source's name) (converted); procedure, shortened: as §2
HOP-92 = assay: Cytotoxicity against human HOP92 cells; settings: for CC50: read-out: pLC50 (the source's name) (converted); for TGI: read-out: pTGI (converted); procedure, shortened: as §2

COc1cc(/C=C/c2cc(OC)c3ccn(C)c3c2)cc2c1O[C@]1(C)CC[C@@H](O)C(C)(C)[C@H]1C2
GI50 (SW-620): 1.29 µM
CC50 (SW-620): 10.5 µM
TGI (SW-620): 3.39 µM
GI50 (SK-MEL-28): 1.74 µM
CC50 (SK-MEL-28): 64.6 µM
TGI (SK-MEL-28): 17.4 µM
GI50 (CAKI-1): 0.692 µM
LC50 (CAKI-1): > 100 µM
TGI (CAKI-1): 4.79 µM
GI50 (IGROV-1): 2.24 µM
CC50 (IGROV-1): 95.5 µM
TGI (IGROV-1): 45.7 µM
GI50 (Malme-3M): 3.8 µM
CC50 (Malme-3M): > 100 µM
TGI (Malme-3M): 47.9 µM
GI50 (COLO 205): 1.38 µM
CC50 (COLO 205): 6.61 µM
TGI (COLO 205): 3.02 µM
GI50 [1]: 0.355 µM
LC50 [1]: > 100 µM
TGI [1]: 5.01 µM
GI50 (HCT-116): 1.23 µM
CC50 (HCT-116): 51.3 µM
TGI (HCT-116): 15.1 µM
GI50 (LOX IMVI): 1.62 µM
CC50 (LOX IMVI): 79.4 µM
TGI (LOX IMVI): 17 µM
GI50 (NCI-H522): 1.82 µM
CC50 (NCI-H522): > 100 µM
TGI (NCI-H522): 8.13 µM
GI50 [2]: 1.15 µM
CC50 [2]: 64.6 µM
TGI [2]: 6.31 µM
GI50 (A549): 1.91 µM
CC50 (A549): > 100 µM
TGI (A549): > 100 µM
GI50 (HOP-62): 0.617 µM
CC50 (HOP-62): 28.8 µM
TGI (HOP-62): 3.8 µM
GI50 (RPMI-8226): 0.17 µM
CC50 (RPMI-8226): > 100 µM
TGI (RPMI-8226): 2 µM
GI50 (TK-10): 3.16 µM
LC50 (TK-10): > 100 µM
TGI (TK-10): 93.3 µM
GI50 [3]: 3.89 µM
CC50 [3]: > 100 µM
GI50 (HOP-92): 1.2 µM
CC50 (HOP-92): > 100 µM
TGI (HOP-92): 5.75 µM

COc1cc(/C=C/c2cc(O)c3ccn(C)c3c2)cc2c1O[C@]1(C)CC[C@@H](O)C(C)(C)[C@H]1C2
GI50 (SW-620): 1.02 µM
CC50 (SW-620): > 100 µM
TGI (SW-620): 3.24 µM
GI50 (SK-MEL-28): 0.832 µM
CC50 (SK-MEL-28): > 100 µM
TGI (SK-MEL-28): 16.2 µM
GI50 (CAKI-1): 2.29 µM
LC50 (CAKI-1): > 100 µM
TGI (CAKI-1): 21.9 µM
GI50 (IGROV-1): 2.82 µM
CC50 (IGROV-1): > 100 µM
TGI (IGROV-1): 46.8 µM
GI50 (Malme-3M): 0.309 µM
CC50 (Malme-3M): > 100 µM
TGI (Malme-3M): 49 µM
GI50 (COLO 205): 1.66 µM
CC50 (COLO 205): 7.08 µM
TGI (COLO 205): 3.47 µM
GI50 [1]: 0.141 µM
LC50 [1]: > 100 µM
TGI [1]: 20.4 µM
GI50 (HCT-116): 1.17 µM
CC50 (HCT-116): > 100 µM
TGI (HCT-116): 47.9 µM
GI50 (LOX IMVI): 0.977 µM
CC50 (LOX IMVI): > 100 µM
TGI (LOX IMVI): 50.1 µM
GI50 (NCI-H522): 1.45 µM
CC50 (NCI-H522): > 100 µM
TGI (NCI-H522): 4.37 µM
GI50 [2]: 0.832 µM
CC50 [2]: > 100 µM
TGI [2]: 4.37 µM
GI50 (A549): 4.9 µM
CC50 (A549): > 100 µM
TGI (A549): 64.6 µM
GI50 (HOP-62): 0.407 µM
CC50 (HOP-62): > 100 µM
TGI (HOP-62): 5.01 µM
GI50 (RPMI-8226): 0.0708 µM
CC50 (RPMI-8226): > 100 µM
TGI (RPMI-8226): 1.62 µM
GI50 (TK-10): 3.72 µM
LC50 (TK-10): > 100 µM
TGI (TK-10): 64.6 µM
GI50 [3]: 4.27 µM
CC50 [3]: > 100 µM
TGI ([3]; OVCAR-4, read-out: pTGI (converted)): > 100 µM
GI50 (HOP-92): 0.525 µM
CC50 (HOP-92): > 100 µM
TGI (HOP-92): 5.62 µM
